According to ChEMBL document CHEMBL3739286, “Betulinic acid derived hydroxamates and betulin derived carbamates are interesting scaffolds for the synthesis of novel cytotoxic compounds” (Eur J Med Chem, 2015):

Columns and labels:
[1] = tested on: A2780; test: Cytotoxicity against human A2780 cells after 96 hrs by SRB assay; type: functional, cell-based
Outline: (§1)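 Photometric sulforhodamine B read-out of antiproliferative effect after 96 h of continuous treatment; EC₅₀ values in µM, averaged from three independent experiments each run in triplicate; the assay cut-off is EC₅₀ > 30 µM. Human tumour lines are tested alongside nonmalignant mouse NIH 3T3 fibroblasts.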

[2] = tested on: MCF7; test: Cytotoxicity against human MCF7 cells after 96 hrs by SRB assay; type: functional, cell-based; outline: as §1
[3] = Cytotoxicity against mouse NIH/3T3 cells after 96 hrs by SRB assay; type: cell-based, NIH3T3; outline: as §1
[4] = tested on: A549; test: Cytotoxicity against human A549 cells after 96 hrs by SRB assay; type: functional, cell-based; outline: as §1
[5] = Cytotoxicity against human 518A2 cells after 96 hrs by SRB assay; type: functional, cell-based; outline: as §1
[6] = tested on: HT-29; test: Cytotoxicity against human HT-29 cells after 96 hrs by SRB assay; type: functional, cell-based; conditions: HT-29, 96 h; outline: as §1
[7] = tested on: HeLa; test: Cytotoxicity against human HeLa cells after 96 hrs by SRB assay; type: functional, cell-based; outline: as §1
[8] = Homo sapiens, A2780, 96 h, read-out: EC50
[9] = Homo sapiens, MCF7, 96 h, read-out: EC50
[10] = Mus musculus, NIH3T3, 96 h, read-out: EC50
[11] = Homo sapiens, A549, 96 h, read-out: EC50
[12] = Homo sapiens, 518A2, 96 h, read-out: EC50

Compound | EC50 [1, 8] | EC50 [2, 9] | EC50 [3, 10] | EC50 [4, 11] | EC50 [5, 12] | EC50 [6] | EC50 [7] | EC50 ([1]; a2780) | EC50 ([2]; mcf7) | EC50 ([3]; nih3t3) | EC50 ([4]; a549) | EC50 ([5]; 518a2)
C=C(C)[C@@H]1CC[C@]2(C(=O)NOC)CC[C@]3(C)[C@H](CC[C@@H]4[C@@]5(C)CCC(=O)C(C)(C)[C@@H]5CC[C@]43C)[C@@H]12 | 12 µM | 13.8 µM | 12.7 µM | 6.1 µM | 17.2 µM | – | – | – | – | – | – | –
C=C(C)[C@@H]1CC[C@]2(C(N)=O)CC[C@]3(C)[C@H](CC[C@@H]4[C@@]5(C)CC[C@H](OC(C)=O)C(C)(C)[C@@H]5CC[C@]43C)[C@@H]12 | 5.7 µM | 11.1 µM | 20 µM | 12.4 µM | 13.4 µM | 11.5 µM | 12 µM | – | – | – | – | –
C=C(C)[C@@H]1CC[C@]2(COC(=O)Nc3ccccc3)CC[C@]3(C)[C@H](CC[C@@H]4[C@@]5(C)CC[C@H](O)C(C)(C)[C@@H]5CC[C@]43C)[C@@H]12 | 7.2 µM | 24.6 µM | 14.3 µM | > 30 µM | 23.9 µM | 16.3 µM | 11.5 µM | – | – | – | – | –
C=C(C)[C@@H]1CC[C@]2(CO)CC[C@]3(C)[C@H](CC[C@@H]4[C@@]5(C)CC[C@H](O)C(C)(C)[C@@H]5CC[C@]43C)[C@@H]12 [BETULIN] | > 30 µM | > 30 µM | > 30 µM | > 30 µM | > 30 µM | – | – | – | – | – | – | –
C=C(C)[C@@H]1CC[C@]2(COC(C)=O)CC[C@]3(C)[C@H](CC[C@@H]4[C@@]5(C)CC[C@H](OC(C)=O)C(C)(C)[C@@H]5CC[C@]43C)[C@@H]12 [BETULIN DIACETATE] | > 30 µM | > 30 µM | > 30 µM | > 30 µM | > 30 µM | – | – | – | – | – | – | –
C=CCONC(=O)[C@]12CC[C@@H](C(=C)C)[C@@H]1[C@H]1CC[C@@H]3[C@@]4(C)CC[C@H](OC(C)=O)C(C)(C)[C@@H]4CC[C@@]3(C)[C@]1(C)CC2 | 5.9 µM | 12.2 µM | > 30 µM | 6.6 µM | 7.6 µM | – | – | – | – | – | – | –
C=CCONC(=O)[C@]12CC[C@@H](C(=C)C)[C@@H]1[C@H]1CC[C@@H]3[C@@]4(C)CCC(=O)C(C)(C)[C@@H]4CC[C@@]3(C)[C@]1(C)CC2 | 19.7 µM | 18.4 µM | 19.7 µM | 25 µM | 22.4 µM | – | – | – | – | – | – | –
C=C(C)[C@@H]1CC[C@]2(C(=O)NO)CC[C@]3(C)[C@H](CC[C@@H]4[C@@]5(C)CC[C@H](OC(C)=O)C(C)(C)[C@@H]5CC[C@]43C)[C@@H]12 | 1.3 µM | 1.4 µM | 1.1 µM | 1.3 µM | 1.6 µM | – | – | – | – | – | – | –
C=C(C)[C@@H]1CC[C@]2(C(=O)N(C)O)CC[C@]3(C)[C@H](CC[C@@H]4[C@@]5(C)CCC(=O)C(C)(C)[C@@H]5CC[C@]43C)[C@@H]12 | 3 µM | 10.2 µM | 5 µM | 6 µM | 6.3 µM | – | – | – | – | – | – | –
C=C(C)[C@@H]1CC[C@]2(C(=O)N(C)OC)CC[C@]3(C)[C@H](CC[C@@H]4[C@@]5(C)CC[C@H](O)C(C)(C)[C@@H]5CC[C@]43C)[C@@H]12 | 7.6 µM | 10.2 µM | 7.7 µM | 19 µM | 7.3 µM | – | – | – | – | – | – | –
C=C(C)[C@@H]1CC[C@]2(C(=O)N(C)OC)CC[C@]3(C)[C@H](CC[C@@H]4[C@@]5(C)CCC(=O)C(C)(C)[C@@H]5CC[C@]43C)[C@@H]12 | 20.7 µM | 18.7 µM | 26.7 µM | 14.5 µM | > 30 µM | – | – | – | – | – | – | –
C=C(C)[C@@H]1CC[C@]2(C(=O)O)CC[C@]3(C)[C@H](CC[C@@H]4[C@@]5(C)CC[C@H](OC(C)=O)C(C)(C)[C@@H]5CC[C@]43C)[C@@H]12 | 18.3 µM | 11 µM | > 30 µM | 6.2 µM | 4.5 µM | – | – | – | – | – | – | –
C=C(C)[C@@H]1CC[C@]2(C(=O)N(C)OC)CC[C@]3(C)[C@H](CC[C@@H]4[C@@]5(C)CC[C@H](OC(C)=O)C(C)(C)[C@@H]5CC[C@]43C)[C@@H]12 | 19.3 µM | 16.4 µM | 17.4 µM | 20.1 µM | 17.5 µM | – | – | – | – | – | – | –
C=C(C)[C@@H]1CC[C@]2(C(=O)NOC)CC[C@]3(C)[C@H](CC[C@@H]4[C@@]5(C)CC[C@H](OC(C)=O)C(C)(C)[C@@H]5CC[C@]43C)[C@@H]12 | 8.9 µM | 13.5 µM | 9.5 µM | 11.7 µM | 8 µM | – | – | – | – | – | – | –
C=C(C)[C@@H]1CC[C@]2(C(=O)O)CC[C@]3(C)[C@H](CC[C@@H]4[C@@]5(C)CC[C@H](O)C(C)(C)[C@@H]5CC[C@]43C)[C@@H]12 [BETULINIC ACID] | 8.8 µM | 10.2 µM | 16.1 µM | 17.1 µM | 9.4 µM | – | – | – | – | – | – | –
C=C(C)[C@@H]1CC[C@]2(C(=O)NOC)CC[C@]3(C)[C@H](CC[C@@H]4[C@@]5(C)CC[C@H](O)C(C)(C)[C@@H]5CC[C@]43C)[C@@H]12 | 12.3 µM | 21.9 µM | 15.2 µM | 6.9 µM | 5.8 µM | – | – | – | – | – | – | –
C=C(C)[C@@H]1CC[C@]2(C(=O)N(C)O)CC[C@]3(C)[C@H](CC[C@@H]4[C@@]5(C)CC[C@H](O)C(C)(C)[C@@H]5CC[C@]43C)[C@@H]12 | – | – | – | – | – | – | – | ND(Insoluble) | ND(Insoluble) | ND(Insoluble) | ND(Insoluble) | ND(Insoluble)
C=C(C)[C@@H]1CC[C@]2(C(=O)N(C)O)CC[C@]3(C)[C@H](CC[C@@H]4[C@@]5(C)CC[C@H](OC(C)=O)C(C)(C)[C@@H]5CC[C@]43C)[C@@H]12 | 2 µM | 2.3 µM | 2.9 µM | 4.3 µM | 3.5 µM | – | – | – | – | – | – | –
C=C(C)[C@@H]1CC[C@]2(C(=O)NCc3ccccc3)CC[C@]3(C)[C@H](CC[C@@H]4[C@@]5(C)CC[C@H](O)C(C)(C)[C@@H]5CC[C@]43C)[C@@H]12 | 11.8 µM | 18 µM | 11.1 µM | > 30 µM | > 30 µM | – | > 30 µM | – | – | – | – | –
C=C(C)[C@@H]1CC[C@]2(C(=O)NO)CC[C@]3(C)[C@H](CC[C@@H]4[C@@]5(C)CC[C@H](O)C(C)(C)[C@@H]5CC[C@]43C)[C@@H]12 | 3.7 µM | 3.9 µM | 2 µM | 5.3 µM | 2.4 µM | – | – | – | – | – | – | –
C=CCONC(=O)[C@]12CC[C@@H](C(=C)C)[C@@H]1[C@H]1CC[C@@H]3[C@@]4(C)CC[C@H](O)C(C)(C)[C@@H]4CC[C@@]3(C)[C@]1(C)CC2 | 7.3 µM | 8.6 µM | 6.1 µM | 4.1 µM | 6.7 µM | – | – | – | – | – | – | –
C=C(C)[C@@H]1CC[C@]2(C(=O)O)CC[C@]3(C)[C@H](CC[C@@H]4[C@@]5(C)CCC(=O)C(C)(C)[C@@H]5CC[C@]43C)[C@@H]12 [BETUNOLIC ACID] | 20.4 µM | 25.9 µM | 13.1 µM | 25.9 µM | 29 µM | – | – | – | – | – | – | –
C=C(C)[C@@H]1CC[C@]2(CO)CC[C@]3(C)[C@H](CC[C@@H]4[C@@]5(C)CC[C@H](OC(C)=O)C(C)(C)[C@@H]5CC[C@]43C)[C@@H]12 | 11 µM | 11.2 µM | > 30 µM | 14 µM | 15.2 µM | – | – | – | – | – | – | –
